Only some compounds are listed: those with a hit (about 1.6% of all), similar ones and a draw of the others.
dFosB act: enhances mouse delta FosB homodimer DNA binding; P13346; purified delta FosB, TAMRA-CDK5 oligo fluorescence polarization; percent of positive-control signal above neutral wells; activation, % at 25 µM; 0.99% of 340,000 active; AID 493131;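 active = mean activation above about 17%, with every replicate also reaching it, limit read from the data, passing the limit was not always enough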
Target sequence (P13346 whole entry, looked up): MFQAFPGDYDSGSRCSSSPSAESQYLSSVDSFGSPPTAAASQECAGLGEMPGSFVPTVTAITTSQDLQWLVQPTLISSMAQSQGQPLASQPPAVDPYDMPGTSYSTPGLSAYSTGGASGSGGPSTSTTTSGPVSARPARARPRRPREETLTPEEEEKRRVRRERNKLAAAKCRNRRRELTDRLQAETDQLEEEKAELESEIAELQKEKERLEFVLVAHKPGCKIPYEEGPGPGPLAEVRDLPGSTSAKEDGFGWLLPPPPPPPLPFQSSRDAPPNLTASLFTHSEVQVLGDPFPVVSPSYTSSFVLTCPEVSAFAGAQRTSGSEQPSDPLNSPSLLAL
PvdQ acylase: P. aeruginosa PvdQ acylase inhibition. purified PvdQ acylase, fluorescence plate reader. inhibition, % at 10 µM. 0.063% of 340,000 active. AID 488965; in the data active = inhibition above about 30%, passing the limit was not always enough
RAD54 branch: RAD54 (human) branch migration inhibition; 0.14% of 360,000 active; Q92698; RAD54 Holliday junction branch migration, FAM/BHQ fluorescence; AID 602329; inhibition, % at 10.4 µM;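 active = mean normalized replicate activity at least 40 and at least half of replicates scoring 40 or more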;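 also: inhibitors cause a drop in the FAM fluorescence signal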
SR-BI DiI-HDL act: enhances SR-BI lipid uptake from DiI-HDL; CHO ldlA[mSR-BI] cells, DiI-HDL uptake fluorescence, 3 h; 100 = double the neutral-control signal; activation, % at 12.5 µM; 0.096% of 320,000 active; AID 504775;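 active = mean replicate activation of at least 60% and every replicate at or above 60%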
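Material: SR-BI-overexpressing, LDLR-lacking CHO cells | Dosing: Single compound concentration, delivered by pin transfer | Probe or stimulus: Labelled HDL, 10 µg/mL | Signal: Bottom-read cell fluorescence after medium removal, ex 550/em 595 nm | Schedule: 3 h, 37 °C | Evaluation: HDL uptake via cellular fluorescence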
S100A4 MyoIIA: blocks human S100A4 binding to myosin IIA peptide | 0.14% of 360,000 active | AID 652163 | inhibition, % at 10.7 µM | P26447 | S100A4/TAMRA-MyoIIA peptide fluorescence polarization;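 active = mean inhibition of at least 70% across replicates, with every replicate also reaching that level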
Target sequence (P26447 whole entry, looked up): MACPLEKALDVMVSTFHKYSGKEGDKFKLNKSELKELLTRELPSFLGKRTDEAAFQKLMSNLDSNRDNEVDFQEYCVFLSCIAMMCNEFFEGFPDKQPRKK
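Test system – S100A4 monomer (human) · Compound – single-point compound testing · Schedule – 5 min incubation before reading · Probe or stimulus – TAMRA-labelled myosin IIA heavy-chain peptide probe, 5 nM · Benchmarks – neutral control DMSO, positive control TFP · Medium – Calcium-containing HEPES buffer, pH 7.2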
SR-BI HDL uptake: mouse SR-BI HDL lipid transfer inhibition; 0.96% of 320,000 active; AID 488896; Q61009; ldlA[mSR-BI] CHO cells, DiI-HDL uptake fluorescence, 3 h; inhibition, % at 12.5 µM;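 active = mean replicate inhibition of at least 70% and a set share of replicates each scoring 70 or more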
Large screens that a line does not name were inactive.

COc1cc(Nc2nc(-c3ccccc3)c3cc(C)ccc3n2)cc(OC)c1OC	SR-BI HDL uptake 72 (no result: S100A4 MyoIIA)
CSCCC(NC(=O)c1ccc(Cl)cc1Cl)C(=O)N1CCN(C(=O)c2ccccc2)CC1 (centres undefined)	SR-BI HDL uptake 78
Cc1cc(NC(=O)c2sccc2C)n(-c2nc3ccccc3[nH]2)n1	SR-BI HDL uptake 78
CSCCC(NC(=O)c1ccccc1Cl)C(=O)N1CCC1 (centres undefined)	none (no result: RAD54 branch)
CCOc1ccc(C(=O)NCC(=O)NCCSc2ccc(Br)cc2)cc1OCC	SR-BI HDL uptake 87
COc1cccc(OC)c1C(=O)Nc1cc(C)nn1-c1nc2ccccc2[nH]1	none (no result: RAD54 branch)
CCCN1[C@@H]2Cn3c(ccc(-c4ccccc4OC)c3=O)[C@H]1[C@@H](C(=O)N1CCOCC1)[C@@H]2CO	none (no result: dFosB act, PvdQ acylase, RAD54 branch, SR-BI DiI-HDL act, SR-BI HDL uptake)
COc1ccccc1Nc1ccc(NC(=O)c2cccc([N+](=O)[O-])c2C)cc1	SR-BI HDL uptake 84
COc1ccc2c3c([nH]c2c1)[C@@H](CO)N(C(=O)c1ccncc1)CC31CN(C(=O)C2CCC2)C1	none (no result: dFosB act, PvdQ acylase, RAD54 branch, SR-BI DiI-HDL act, SR-BI HDL uptake)
CCCSc1ccc([C@H]2N[C@@](CC(C)C)(C(=O)OC)[C@H]3C(=O)N(C)C(=O)[C@@H]23)cc1	SR-BI HDL uptake 74
COc1ccc2c3c(n(C)c2c1)[C@H](CO)N(CC1CC1)CC31CN(Cc2nccs2)C1	none (no result: dFosB act, PvdQ acylase, RAD54 branch, SR-BI DiI-HDL act, SR-BI HDL uptake)
COc1ccc(/C=C/C(=O)OCC(=O)N(C)c2c(N)n(Cc3ccccc3)c(=O)[nH]c2=O)cc1OC	none
CCC(C)OC(=O)c1[nH]c2c(c1C)C(=O)CC(c1ccc(N(C)C)cc1)C2 (centres undefined)	dFosB act 29
CCN1/C(=C/C=C/c2oc3ccc(-c4ccccc4)cc3[n+]2CC)Oc2ccc(-c3ccccc3)cc21	S100A4 MyoIIA active
C[C@@H]1CN([C@H](C)CO)C(=O)c2cccc(NS(C)(=O)=O)c2O[C@H]1CN(C)C	none (no result: dFosB act, PvdQ acylase, SR-BI DiI-HDL act, SR-BI HDL uptake)
CCNC(=O)Nc1ccc2c(c1)C(=O)N(C)[C@@H]1CC[C@@H](CC(=O)NCC3CCCCC3)O[C@@H]1CO2	none (no result: dFosB act, PvdQ acylase, SR-BI DiI-HDL act, SR-BI HDL uptake)
CCC(C)Sc1cc(-c2nc3ccccn3c2NC2CCCCC2)ccc1OC (centres undefined)	SR-BI DiI-HDL act 66
CC1=[N+](C)c2c(ccc3cccnc23)C1(C)C	SR-BI DiI-HDL act 97, S100A4 MyoIIA 159 (no result: RAD54 branch)
O=C([C@H]1[C@H](CO)[C@H]2Cn3c(cccc3=O)[C@H]2N1Cc1ccncc1)N1CCCCC1	none (no result: dFosB act, PvdQ acylase, SR-BI DiI-HDL act, SR-BI HDL uptake)
O=C(C[C@H]1CC[C@H]2[C@@H](COC[C@H](O)CN2Cc2ccc(Cl)cc2)O1)NCCc1ccccc1	none (no result: dFosB act, PvdQ acylase, SR-BI DiI-HDL act, SR-BI HDL uptake)
COc1ccc2c3c([nH]c2c1)[C@H](CO)N(S(C)(=O)=O)CC31CCN(CC2CCCCC2)CC1	none (no result: dFosB act, PvdQ acylase, RAD54 branch, SR-BI DiI-HDL act, SR-BI HDL uptake)
CCCCCCSc1ccc([C@H]2N[C@@](CC(C)C)(C(=O)OC)[C@H]3C(=O)N(C)C(=O)[C@@H]23)cc1	none
N#C/C(=C\c1ccc(N2CCCCC2)o1)C(=O)Nc1cccc(Br)c1	SR-BI HDL uptake 99 (no result: RAD54 branch, S100A4 MyoIIA)
Cc1cc(/C=N/n2c(COc3ccccc3C)nc3ccccc3c2=O)c(O)c([N+](=O)[O-])c1	SR-BI HDL uptake 144 (no result: RAD54 branch)
Cc1cc(-c2ccccc2)nc(N/N=C/c2cccnc2)n1	none
COc1ccc(-c2nn(C)c(=O)c3ccccc23)cc1NC(=O)COc1ccc(C)cc1	SR-BI HDL uptake 92
CO[C@H]1CN(C)C(=O)c2ccc(NC(=O)C3CC3)cc2OC[C@@H](C)N(C(=O)c2ccccc2F)C[C@H]1C	none (no result: dFosB act, PvdQ acylase, SR-BI DiI-HDL act, SR-BI HDL uptake)
COc1cc(OC)c(C=CC(=O)c2ccccc2O)c(OC)c1	SR-BI HDL uptake 73
CN1c2ccc(-c3ccccc3)cc2[C@@H]2[C@@H](CCN2C(=O)Cc2cccnc2)[C@@H]1CO	none (no result: dFosB act, PvdQ acylase, SR-BI DiI-HDL act, SR-BI HDL uptake)
COCC(=O)Nc1ccc2c(c1)OC[C@H](C)N(C(=O)CC1CC1)C[C@H](C)[C@@H](OC)CN(C)C2=O	none (no result: dFosB act, PvdQ acylase, RAD54 branch, SR-BI DiI-HDL act, SR-BI HDL uptake)
Cc1c(C(=O)OC2CCCC2)[nH]c2c1C(=O)CC(c1ccco1)C2 (centres undefined)	none
C[C@@H](NC(=O)C[C@H]1C=C[C@H](NC(=O)CN2CCOCC2)[C@H](CO)O1)c1ccccc1	none (no result: dFosB act, PvdQ acylase, SR-BI DiI-HDL act, SR-BI HDL uptake)
COc1ccc(C(=O)Nc2cc(C)nn2-c2nc3ccccc3[nH]2)c(OC)c1	SR-BI HDL uptake 75 (no result: RAD54 branch)
COCCNC(=O)c1cc(-c2ccccc2C)n(CC2CC(c3cccc([N+](=O)[O-])c3)=NO2)n1 (centres undefined)	none
